# Most compounds without a hit are left out; they make up all but 3.1% or so of the library.
# SENP6 inh: blocks the human protease SENP6; Recombinant SENP6 catalytic domain, aminoluciferin luminescence; inhibition, % at 10 µM; actives 1.8% (n = 330,000);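 active = inhibition above about 50% at the single tested dose, limit read from the data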;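 also: plate controls were DMSO wells with enzyme for no effect and DMSO wells lacking enzyme for full effect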
# SENP8 block-1: inhibitors of human SENP8 protease. Q96LD8. recombinant SENP8, Nedd8 substrate fluorescence. inhibition, % at 20 µM. actives 0.64% (n = 360,000); in the data active = inhibition mostly above about 40%, no sharp cut-off; inactive = mostly below about 27%
# Target sequence (Q96LD8 whole entry, looked up): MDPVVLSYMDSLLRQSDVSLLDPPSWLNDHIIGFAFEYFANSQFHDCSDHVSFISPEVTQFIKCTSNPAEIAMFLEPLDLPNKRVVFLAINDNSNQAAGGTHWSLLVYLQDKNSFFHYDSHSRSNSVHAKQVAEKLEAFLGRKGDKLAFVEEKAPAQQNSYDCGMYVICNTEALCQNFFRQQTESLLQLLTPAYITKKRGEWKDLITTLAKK
# UBC13 polyUb: inhibitors of human UBC13 polyubiquitin chain formation; P61088; TR-FRET; inhibition, % at 20 µM; actives 0.47% (n = 330,000); AID 485273; in the data active = inhibition above about 45%, passing the limit was not always enough
# Target sequence (P61088 whole entry, looked up): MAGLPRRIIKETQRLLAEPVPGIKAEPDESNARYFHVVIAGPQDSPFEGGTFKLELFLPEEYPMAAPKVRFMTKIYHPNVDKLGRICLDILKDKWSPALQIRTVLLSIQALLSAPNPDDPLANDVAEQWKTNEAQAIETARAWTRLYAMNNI
# Apaf-1 inh: blocks human Apaf-1 apoptosome activity; O14727; reconstituted apoptosome caspase-3 activity, DEVD-Rh110 fluorescence; inhibition, % at 20 µM; actives 0.71% (n = 330,000); active = inhibition of at least 40% at 20 µM;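 also: plate controls were DMSO wells for no effect and DEVD-CHO caspase inhibitor wells for full effect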
#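 detection = Rh110 fluorescence intensity | test system = biochemical Apaf-1 apoptosome reconstitution | also added = cytochrome c and DEVD-Rh110 substrate | schedule = 30 min plus 50 min, RT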
# SENP7 inh: inhibitors of human SENP7 protease; recombinant SENP7, Z-RLRGG-aminoluciferin luminescence, 40 min; actives 1.5% (n = 330,000); Q9BQF6; inhibition, % at 5 µM; AID 434973;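 active = inhibition above about 50% at the single test dose, limit read from the data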;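 also: plate controls were DMSO with enzyme for no effect and no enzyme buffer wells for full effect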
# SENP8 block-2: inhibitors of human SENP8 protease | AID 2540 | purified SENP8, Z-RLRGG-aminoluciferin cleavage, luminescence | actives 1.2% (n = 330,000) | inhibition, % at 10 µM | Q96LD8; in the data active = inhibition above about 50%
# Casp3 counter: inhibits human caspase-3 in UBC13 counter-screen; Recombinant caspase-3, Caspase-Glo 3/7 luminescence, 60 min; inhibition, % at 20 µM; shares compounds with UBC13 polyUb; actives 4% (n = 1,400);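 active = mean inhibition across replicates above about 26%, limit read from the data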;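 also: plate controls were DMSO with caspase-3 for no effect and DMSO wells lacking enzyme for full effect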
# Target sequence (P42574 whole entry, looked up): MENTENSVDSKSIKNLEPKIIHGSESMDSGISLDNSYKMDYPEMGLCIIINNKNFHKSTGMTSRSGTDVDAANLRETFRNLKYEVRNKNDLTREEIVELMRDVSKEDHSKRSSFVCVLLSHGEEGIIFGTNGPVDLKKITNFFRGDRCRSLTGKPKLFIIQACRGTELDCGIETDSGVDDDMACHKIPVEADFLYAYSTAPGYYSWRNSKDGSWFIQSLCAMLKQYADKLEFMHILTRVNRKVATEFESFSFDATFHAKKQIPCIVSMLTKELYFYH
# UBC13 conf: human UBC13 polyubiquitin inhibition, confirmed | shares compounds with UBC13 polyUb | UBC13 polyubiquitination, TR-FRET, biochemical | inhibition, % at 10 µM | actives 68% (n = 1,400) | AID 488859; in the data active = inhibition above about 45%
# Numbers without * were called inactive; i = inactive; nt = no result given.
SMILES,SENP6 inh,SENP8 block-1,UBC13 polyUb,Apaf-1 inh,SENP7 inh,SENP8 block-2,Casp3 counter,UBC13 conf
O=C1CC(c2ccc(F)cc2)C(n2cncn2)C(O)=C1C1NCCc2ccccc21 (stereo not drawn),24.1,11.5,53.5*,-5.7,6.2,-6.6,-1.2,9.0
Cc1ccccc1NS(=O)(=O)c1cccc2nonc12,-13.2,10.0,-5.0,0.2,6.7,2.0,nt,nt
COc1cccc(-n2sc3c(c2=S)-c2cc(OC)ccc2NC3(C)C)c1,-3.8,36.8,5.8,-9.1,5.6,2.6,nt,nt
CCC(CC)C(=O)N(C)c1c(C)nc2c(OCCC3CCCCC3)cccn12,nt,15.0,nt,nt,nt,nt,nt,nt
COc1cc2[nH]c3c(Cl)ncnc3c2cc1OC,1.0,-83.4,26.9,9.4,2.4,-4.1,nt,nt
Oc1ccc(Cl)cc1Nc1nc(NCC2CCCO2)c2ccccc2n1 (stereo not drawn),-8.7,-20.2,53.4*,24.4,-5.0,-10.1,-1.2,66.6*
Cc1cc(C(=O)COC(=O)c2ccncc2)c(C)n1Cc1ccco1,-6.1,5.2,11.4,-5.9,6.3,-10.4,nt,nt
O=C(CN1C(=O)NC2(CCCC2)C1=O)NCCC1=CCCCC1,5.3,8.2,97.1*,-10.8,3.9,-5.3,-0.9,5.7
COc1ccc(-c2cc3ccccc3s2)cc1[C@H]1[C@H]2C=CC[C@@H](C)[C@@H]2C(=O)N1Cc1ccccc1,28.7,-410.1,48.4*,0.9,31.6,19.0,60.3*,34.4
COc1ccc(NC(=O)c2cc(C3CCCCN3C(=O)c3cc(OC)c(C)c(OC)c3)on2)c(C)c1 (stereo not drawn),nt,18.9,nt,nt,nt,nt,nt,nt
CC(C)(C)c1ccc(C(=O)NCCCN2CCN(CCCNC(=O)c3ccc(C(C)(C)C)cc3)CC2)cc1,-8.5,24.3,65.5*,26.9,2.7,-4.0,-5.2,74.2*
CCN1CCN(C(=O)c2cc3c(s2)-c2c(C)cccc2OC3)CC1,7.2,-453.3,79.5*,1.1,8.2,6.3,53.5*,75.7*
COc1ccc(COCC(O)CN2CCC(CN3C(=O)c4cccc5cccc(c45)C3=O)CC2)cc1OC (stereo not drawn),-5.9,-281.5,72.9*,2.0,1.5,-3.6,-4.0,65.1*
COc1cc(C(CCN2CCCC(C)C2)c2c(OC)cc(OC)c3c2OC(=O)CC3c2ccc(N(C)C)cc2)cc(OC)c1OC (stereo not drawn),-16.9,9.5,45.1*,25.7,-7.0,-9.3,-0.8,24.0
Cn1c(=O)c2c(SCC(=O)NCCc3ccccc3)nc(C3CC3)nc2n(C)c1=O,1.0,nt,3.0,-13.3,1.5,2.6,nt,nt
Clc1ccc(Cn2ncc3c(N4CCN(c5ccccc5)CC4)ncnc32)cc1,nt,5.2,nt,nt,nt,nt,nt,nt
Cc1cccc2sc(N(CCN3CCOCC3)C(=O)CCS(=O)(=O)c3ccccc3)nc12,-6.1,6.0,58.8*,10.0,-13.2,-2.6,0.3,79.0*
CC(C)(C)N1C(=O)c2ccccc2NC(=O)C1C(=O)NCCc1ccccc1F (stereo not drawn),nt,8.6,nt,nt,nt,nt,nt,nt
CC1(C)Cc2c(sc(NC(=O)c3ccc4c(c3)OCCO4)c2C(N)=O)C(C)(C)N1,16.8,-436.8,54.6*,4.3,5.0,-1.7,-3.9,70.2*
Cc1ccc(S(=O)(=O)NNC(=O)C(=O)NNc2ccccn2)cc1,13.7,26.5,68.7*,-6.5,2.0,4.2,-1.1,81.2*
COc1ccc(C(=O)c2[nH]c(N)c(C(=O)NCCc3c[nH]c4ccccc34)c2-c2ccc(C(F)(F)F)cc2)cc1,nt,-20.4,nt,nt,nt,nt,nt,nt
C#CCOCCOCCOCCNc1nc(N2CCN(C(=O)CCCCCCCCCCNC(=O)[C@H](CCCCN)n3cc(C)nn3)CC2)nc(N2CCN(C(=O)CCCCCCCCCCNC(=O)[C@@H]([C@H](C)CC)n3cc(CCCCCN)nn3)CC2)n1,-39.2,11.0,125.5*,81.5*,9.4,-25.0,-1.2,127.8*
c1ccc(-c2cnc(-c3cccnc3)o2)cc1,0.2,-482.1,0.0,-1.9,4.0,-0.5,nt,nt
C[C@H](NC(=O)c1ncn2c1C(=O)N[C@@H](C)C2)C(=O)OC(C)(C)C,nt,6.2,nt,nt,nt,nt,nt,nt
NS(=O)(=O)c1ccc(CCNc2nn3c(-c4cccc(OC(F)(F)F)c4)cnc3s2)cc1,nt,6.8,nt,nt,nt,nt,nt,nt
SMILES,SENP6 inh,SENP8 block-1,UBC13 polyUb,Apaf-1 inh,SENP7 inh,SENP8 block-2,Casp3 counter,UBC13 conf
O=C(Nc1ccc(Cl)c(C(F)(F)F)c1)NC1CC2CCCC(C1)N2Cc1ccccc1 (stereo not drawn),13.4,nt,46.2*,22.3,6.2,-5.1,-5.0,62.9*
CN1CCc2c(sc(/N=C/c3c[nH]c4ccccc34)c2C(N)=O)C1,-0.8,-414.7,85.4*,-0.6,-11.8,-11.1,2.2,-10.1
CCCOc1ccc(/C=N/NC(=O)CSCc2ccc([N+](=O)[O-])cc2)cc1OCC,-6.8,20.2,90.4*,12.7,4.5,-6.3,-3.5,93.3*
Cc1nccn1-c1c2c(c(C#N)c3nc4ccccc4n13)CCCC2,nt,15.1,nt,nt,nt,nt,nt,nt
Brc1cc2c(cc1/C=N/Nc1nc3ccccc3s1)OCO2,-13.8,i,-5.9,-0.2,-6.2,-9.6,nt,nt
O=C(Nc1cccc(F)c1)c1cc(S(=O)(=O)NCCC2=CCCCC2)ccc1F,1.6,4.2,47.9*,22.3,1.5,-2.5,-2.4,29.7
CN1CCN(c2ccc(S(=O)(=O)N3CCCCC3)cc2NC(=O)c2ccc3ccccc3c2)CC1,-15.4,1.8,45.7*,-154.8,-1.0,-9.1,-5.6,52.0*
CN(C)CCNC(=O)c1cc2c(s1)-c1ccc(Cl)cc1SC2,-25.9,-315.1,61.8*,29.5,1.1,-10.4,-1.9,72.8*
Cc1ccc(NCC(=O)c2ccccc2)cc1Cl,27.3,22.7,-1.4,-1.5,-3.9,2.2,nt,nt
NC1=NC[C@@H](Cc2ccc(O)cc2)N1CCc1cc(C(F)(F)F)cc(C(F)(F)F)c1,-13.5,14.7,64.0*,31.2,2.9,-2.2,-4.0,36.3
CC(=O)Nc1ccc(S(=O)(=O)NNC(=O)C(=O)NNc2ccccn2)cc1,7.5,18.9,58.1*,-11.9,4.1,4.9,2.7,95.4*
CN(C)CCCn1c(SCC(=O)Nc2nc(-c3cccc(Br)c3)cs2)nc2ccccc2c1=O,4.5,-7.5,116.0*,29.0,-43.3,-7.9,1.9,134.3*

# High-throughput results as filed in PubChem.
